ChEMBL document CHEMBL1132958, “Design of monocyclic (1-3) and dicyclic (1-3/4-10) gonadotropin releasing hormone (GnRH) antagonists” (J Med Chem, 2000)
Activity calls are given as the source filed them. No cut-off for these calls is given here.

Target: T1, Gonadotropin-releasing hormone receptor (Rattus norvegicus, UniProt P30969)
T1 sequence (P30969 whole entry): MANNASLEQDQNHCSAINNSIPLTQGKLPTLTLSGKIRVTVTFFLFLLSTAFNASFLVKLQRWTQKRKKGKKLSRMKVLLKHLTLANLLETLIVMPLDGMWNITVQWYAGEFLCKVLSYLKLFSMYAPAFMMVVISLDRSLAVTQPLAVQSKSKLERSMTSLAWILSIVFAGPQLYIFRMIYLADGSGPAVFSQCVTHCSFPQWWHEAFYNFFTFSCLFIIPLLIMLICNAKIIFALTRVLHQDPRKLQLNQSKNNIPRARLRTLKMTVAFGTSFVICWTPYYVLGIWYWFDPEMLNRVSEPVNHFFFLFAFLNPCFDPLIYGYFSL
Experiment: Competitive radioligand binding assay for rat Gonadotropin-releasing hormone receptor cells stably transfected in human HEK293
Procedure, shortened: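 Membranes from HEK-293 cells stably expressing rat GnRH receptor (5% sucrose homogenate; nuclei removed at 3000g, membranes pelleted at 20000g, 4 °C), 7 µg protein in 10 mM Hepes pH 7.5, 150 mM NaCl, 0.1% BSA. Competitor at varying concentrations vs des-Gly10-[125I-Tyr5,DAla6,NMeLeu7,Pro9-NHEt]GnRH (~100 000 cpm), 90 min; PEI-coated GF/C filtration, PBS wash, γ counting. Ki by nonlinear least-squares fit; ≥3 independent experiments, mean ± SEM.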

Structure (SMILES) | Ki
CC(=O)N[C@@H]1CC(=O)NCCCC[C@H](C(=O)N[C@H]2CC(=O)NC[C@@H](C(N)=O)NC(=O)[C@@H]3CCCN3C(=O)[C@H](CCCN=C(N)N)NC(=O)[C@H](CC(C)C)NC(=O)[C@@H](Cc3ccc4ccccc4c3)NC(=O)[C@H](Cc3ccc(O)cc3)NC2=O)NC(=O)[C@@H](Cc2ccc(Cl)cc2)NC1=O | 1.2 nM
CC(=O)N[C@@H]1CCC(=O)NCCCC[C@H](C(=O)N[C@H]2CC(=O)NC[C@@H](C(N)=O)NC(=O)[C@@H]3CCCN3C(=O)[C@@H]3CCCCNC(=O)CC[C@H](NC2=O)C(=O)N[C@H](Cc2ccc4ccccc4c2)C(=O)N[C@@H](CC(C)C)C(=O)N3)NC(=O)[C@@H](Cc2ccc(Cl)cc2)NC1=O | 4.6 nM
CC(=O)N[C@@H]1CC(=O)N[C@@H](C)C(=O)NCCC[C@H](C(=O)N[C@@H](CO)C(=O)N[C@@H](Cc2ccc(O)cc2)C(=O)N[C@H](CCCN=C(N)N)C(=O)N[C@@H](CC(C)C)C(=O)N[C@@H](CCCN=C(N)N)C(=O)N2CCC[C@H]2C(=O)N[C@H](C)C(N)=O)NC(=O)[C@@H](Cc2ccc(Cl)cc2)NC1=O | 350 nM
CC(=O)N[C@@H]1CCC(=O)NCCC(=O)NCCCC[C@H](C(=O)N[C@@H](CO)C(=O)N[C@@H](Cc2ccc(O)cc2)C(=O)N[C@H](Cc2ccc3ccccc3c2)C(=O)N[C@@H](CC(C)C)C(=O)N[C@@H](CCCN=C(N)N)C(=O)N2CCC[C@H]2C(=O)N[C@H](C)C(N)=O)NC(=O)[C@@H](Cc2ccc(Cl)cc2)NC1=O | 2.2 nM
CC(=O)N[C@@H]1CC(=O)N[C@H](C)C(=O)NCCC[C@H](C(=O)N[C@@H](CO)C(=O)N[C@@H](Cc2ccc(O)cc2)C(=O)N[C@H](Cc2ccc3ccccc3c2)C(=O)N[C@@H](CC(C)C)C(=O)N[C@@H](CCCN=C(N)N)C(=O)N2CCC[C@H]2C(=O)N[C@H](C)C(N)=O)NC(=O)[C@@H](Cc2ccc(Cl)cc2)NC1=O | 2.4 nM
CC(=O)N[C@@H]1CC(=O)N[C@@H](C)C(=O)NCCC[C@H](C(=O)N[C@@H](CO)C(=O)N[C@@H](Cc2ccc(O)cc2)C(=O)N[C@H](Cc2ccc3ccccc3c2)C(=O)N[C@@H](CC(C)C)C(=O)N[C@@H](CCCN=C(N)N)C(=O)N2CCC[C@H]2C(=O)N[C@H](C)C(N)=O)NC(=O)[C@@H](Cc2ccc(Cl)cc2)NC1=O | 3.3 nM
CC(=O)N[C@H]1CC(=O)NC[C@@H](C(=O)N[C@@H](CO)C(=O)N[C@@H](Cc2ccc(O)cc2)C(=O)N[C@H](Cc2ccc3ccccc3c2)C(=O)N[C@@H](CC(C)C)C(=O)N[C@@H](CCCN=C(N)N)C(=O)N2CCC[C@H]2C(=O)N[C@H](C)C(N)=O)NC(=O)[C@@H](Cc2ccc(Cl)cc2)NC1=O | 31 nM
CC(=O)N[C@@H]1CC(=O)NCCC[C@H](C(=O)N[C@@H](CO)C(=O)N[C@@H](Cc2ccc(O)cc2)C(=O)N[C@H](Cc2ccc3ccccc3c2)C(=O)N[C@@H](CC(C)C)C(=O)N[C@@H](CCCN=C(N)N)C(=O)N2CCC[C@H]2C(=O)N[C@H](C)C(N)=O)NC(=O)[C@@H](Cc2ccc(Cl)cc2)NC1=O | 1.6 nM
CC(=O)N[C@@H]1CCC(=O)NCC(=O)NCCC[C@H](C(=O)N[C@@H](CO)C(=O)N[C@@H](Cc2ccc(O)cc2)C(=O)N[C@H](Cc2ccc3ccccc3c2)C(=O)N[C@@H](CC(C)C)C(=O)N[C@@H](CCCN=C(N)N)C(=O)N2CCC[C@H]2C(=O)N[C@H](C)C(N)=O)NC(=O)[C@@H](Cc2ccc(Cl)cc2)NC1=O | 4.2 nM
CC(=O)N[C@@H]1CCC(=O)NCCC[C@H](C(=O)N[C@@H](CO)C(=O)N[C@@H](Cc2ccc(O)cc2)C(=O)N[C@H](Cc2ccc3ccccc3c2)C(=O)N[C@@H](CC(C)C)C(=O)N[C@@H](CCCN=C(N)N)C(=O)N2CCC[C@H]2C(=O)N[C@H](C)C(N)=O)NC(=O)[C@@H](Cc2ccc(Cl)cc2)NC1=O | 5.2 nM
CC(=O)N[C@@H]1CCC(=O)NCC(=O)NCC[C@H](C(=O)N[C@@H](CO)C(=O)N[C@@H](Cc2ccc(O)cc2)C(=O)N[C@H](Cc2ccc3ccccc3c2)C(=O)N[C@@H](CC(C)C)C(=O)N[C@@H](CCCN=C(N)N)C(=O)N2CCC[C@H]2C(=O)N[C@H](C)C(N)=O)NC(=O)[C@@H](Cc2ccc(Cl)cc2)NC1=O | 20.3 nM
CC(=O)N[C@@H]1CC(=O)N[C@@H](C)C(=O)NCC[C@H](C(=O)N[C@@H](CO)C(=O)N[C@@H](Cc2ccc(O)cc2)C(=O)N[C@H](Cc2ccc3ccccc3c2)C(=O)N[C@@H](CC(C)C)C(=O)N[C@@H](CCCN=C(N)N)C(=O)N2CCC[C@H]2C(=O)N[C@H](C)C(N)=O)NC(=O)[C@@H](Cc2ccc(Cl)cc2)NC1=O | 1.8 nM
CC(=O)N[C@@H]1CNC(=O)C[C@H](C(=O)N[C@@H](CO)C(=O)N[C@@H](Cc2ccc(O)cc2)C(=O)N[C@H](Cc2ccc3ccccc3c2)C(=O)N[C@@H](CC(C)C)C(=O)N[C@@H](CCCN=C(N)N)C(=O)N2CCC[C@H]2C(=O)N[C@H](C)C(N)=O)NC(=O)[C@@H](Cc2ccc(Cl)cc2)NC1=O | 1.7 nM
CC(=O)N[C@@H]1CCC(=O)NCC(=O)NCCCC[C@H](C(=O)N[C@@H](CO)C(=O)N[C@@H](Cc2ccc(O)cc2)C(=O)N[C@H](Cc2ccc3ccccc3c2)C(=O)N[C@@H](CC(C)C)C(=O)N[C@@H](CCCN=C(N)N)C(=O)N2CCC[C@H]2C(=O)N[C@H](C)C(N)=O)NC(=O)[C@@H](Cc2ccc(Cl)cc2)NC1=O | 1.5 nM
CC(=O)N[C@@H]1CC(=O)NCCCC[C@H](C(=O)N[C@@H](CO)C(=O)N[C@@H](Cc2ccc(O)cc2)C(=O)N[C@H](Cc2ccc3ccccc3c2)C(=O)N[C@@H](CC(C)C)C(=O)N[C@@H](CCCN=C(N)N)C(=O)N2CCC[C@H]2C(=O)N[C@H](C)C(N)=O)NC(=O)[C@@H](Cc2ccc(Cl)cc2)NC1=O | 0.82 nM

Continued, values first:

Ki | Structure (SMILES)
0.31 nM | CC(=O)N[C@@H]1CCC(=O)NCC[C@H](C(=O)N[C@@H](CO)C(=O)N[C@@H](Cc2ccc(O)cc2)C(=O)N[C@H](Cc2ccc3ccccc3c2)C(=O)N[C@@H](CC(C)C)C(=O)N[C@@H](CCCN=C(N)N)C(=O)N2CCC[C@H]2C(=O)N[C@H](C)C(N)=O)NC(=O)[C@@H](Cc2ccc(Cl)cc2)NC1=O
0.47 nM | CC(=O)N[C@@H]1CCC(=O)NCCCC[C@H](C(=O)N[C@@H](CO)C(=O)N[C@@H](Cc2ccc(O)cc2)C(=O)N[C@H](Cc2ccc3ccccc3c2)C(=O)N[C@@H](CC(C)C)C(=O)N[C@@H](CCCN=C(N)N)C(=O)N2CCC[C@H]2C(=O)N[C@H](C)C(N)=O)NC(=O)[C@@H](Cc2ccc(Cl)cc2)NC1=O
0.18 nM | CC(=O)N[C@@H]1CC(=O)NCCCC(=O)NC[C@H](C(=O)N[C@@H](CO)C(=O)N[C@@H](Cc2ccc(O)cc2)C(=O)N[C@H](Cc2ccc3ccccc3c2)C(=O)N[C@@H](CC(C)C)C(=O)N[C@@H](CCCN=C(N)N)C(=O)N2CCC[C@H]2C(=O)N[C@H](C)C(N)=O)NC(=O)[C@@H](Cc2ccc(Cl)cc2)NC1=O
0.7 nM | CC(=O)N[C@@H]1CC(=O)NCC(=O)NCC[C@H](C(=O)N[C@@H](CO)C(=O)N[C@@H](Cc2ccc(O)cc2)C(=O)N[C@H](Cc2ccc3ccccc3c2)C(=O)N[C@@H](CC(C)C)C(=O)N[C@@H](CCCN=C(N)N)C(=O)N2CCC[C@H]2C(=O)N[C@H](C)C(N)=O)NC(=O)[C@@H](Cc2ccc(Cl)cc2)NC1=O
0.57 nM | CC(=O)N[C@@H]1CC(=O)N[C@H](C)C(=O)NCC[C@H](C(=O)N[C@@H](CO)C(=O)N[C@@H](Cc2ccc(O)cc2)C(=O)N[C@H](Cc2ccc3ccccc3c2)C(=O)N[C@@H](CC(C)C)C(=O)N[C@@H](CCCN=C(N)N)C(=O)N2CCC[C@H]2C(=O)N[C@H](C)C(N)=O)NC(=O)[C@@H](Cc2ccc(Cl)cc2)NC1=O
0.35 nM | CC(=O)N[C@@H]1CC(=O)NCCC(=O)NC[C@H](C(=O)N[C@@H](CO)C(=O)N[C@@H](Cc2ccc(O)cc2)C(=O)N[C@H](Cc2ccc3ccccc3c2)C(=O)N[C@@H](CC(C)C)C(=O)N[C@@H](CCCN=C(N)N)C(=O)N2CCC[C@H]2C(=O)N[C@H](C)C(N)=O)NC(=O)[C@@H](Cc2ccc(Cl)cc2)NC1=O
0.32 nM | CC(=O)N[C@@H]1CC(=O)NCCC(=O)NCC[C@H](C(=O)N[C@@H](CO)C(=O)N[C@@H](Cc2ccc(O)cc2)C(=O)N[C@H](Cc2ccc3ccccc3c2)C(=O)N[C@@H](CC(C)C)C(=O)N[C@@H](CCCN=C(N)N)C(=O)N2CCC[C@H]2C(=O)N[C@H](C)C(N)=O)NC(=O)[C@@H](Cc2ccc(Cl)cc2)NC1=O
0.34 nM | CC(=O)N[C@@H]1CC(=O)NCC(=O)NCCC[C@H](C(=O)N[C@@H](CO)C(=O)N[C@@H](Cc2ccc(O)cc2)C(=O)N[C@H](Cc2ccc3ccccc3c2)C(=O)N[C@@H](CC(C)C)C(=O)N[C@@H](CCCN=C(N)N)C(=O)N2CCC[C@H]2C(=O)N[C@H](C)C(N)=O)NC(=O)[C@@H](Cc2ccc(Cl)cc2)NC1=O
0.14 nM | CC(=O)N[C@@H]1CC(=O)NCC(=O)NCCCC[C@H](C(=O)N[C@@H](CO)C(=O)N[C@@H](Cc2ccc(O)cc2)C(=O)N[C@H](Cc2ccc3ccccc3c2)C(=O)N[C@@H](CC(C)C)C(=O)N[C@@H](CCCN=C(N)N)C(=O)N2CCC[C@H]2C(=O)N[C@H](C)C(N)=O)NC(=O)[C@@H](Cc2ccc(Cl)cc2)NC1=O
0.17 nM | CC(=O)N[C@@H]1CC(=O)NCCC(=O)NCCC[C@H](C(=O)N[C@@H](CO)C(=O)N[C@@H](Cc2ccc(O)cc2)C(=O)N[C@H](Cc2ccc3ccccc3c2)C(=O)N[C@@H](CC(C)C)C(=O)N[C@@H](CCCN=C(N)N)C(=O)N2CCC[C@H]2C(=O)N[C@H](C)C(N)=O)NC(=O)[C@@H](Cc2ccc(Cl)cc2)NC1=O

Test system: Rattus norvegicus
Experiment: Evaluated for number of rats ovulating in an in vivo anti-ovulatory assay at dose (500 microg); 8/8
Assay type: functional, organism-based

Structure (SMILES) | Activity
CC(=O)N[C@H]1CCC(=O)N[C@@H](C(=O)N[C@@H](CO)C(=O)N[C@@H](Cc2ccc(O)cc2)C(=O)N[C@H](CCCN=C(N)N)C(=O)N[C@H](CC(C)C)C(=O)N[C@@H](CCCN=C(N)N)C(=O)N2CCC[C@H]2C(=O)N[C@H](C)C(N)=O)CCCCNC(=O)[C@@H](Cc2ccc(Cl)cc2)NC1=O | inactive
